The term GI50 denotes the concentration at which growth is held to half of that of the control. Higher therefore signals lower sensitivity of the cells.

What all share (type): functional
One test concerns SK-MEL-2. Briefly: Growth inhibition of human SK-MEL-2 cells. In a few lines:
(§1)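 Part of the NCI DTP 60-cell-line panel. After the single-dose stage, cells were tested at five doses. Read-out is the GI50, the concentration giving 50% inhibition of cell growth, derived for each cell line.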

For another test, the system named is HT-29. As to the kind of experiment: Growth inhibition of human HT-29 cells. In short, it runs like this:
(§2)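 NCI DTP 60-cell-line screen, second stage: five-dose testing across the human tumour panel. GI₅₀ taken as the concentration needed to inhibit cell growth by 50% in each cell line.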

A further test relates to NCI-H522. Briefly: Growth inhibition of human NCI-H522 cells. In short, it runs like this: as §1
For a further test, the system named is MOLT-4. Briefly: Growth inhibition of human MOLT4 cells. In a few lines: as §1
For another test, the system named is NCI-H460. Briefly: Growth inhibition of human NCI-H460 cells. In short, it runs like this: as §1
The next test has as its system OVCAR-8. As to the kind of experiment: Growth inhibition of human OVCAR8 cells. In short, it runs like this:
as §1

The next test deals with LOX IMVI. As to the kind of experiment: Growth inhibition of human LOXIMVI cells. In a few lines:
as §2

The subject of another test is SN12C. As to the kind of experiment: Growth inhibition of human SN12C cells. In a few lines: (§3)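 This is the second, five-dose stage of the NCI DTP 60-cell-line screen. GI50 is the concentration that inhibits cell growth by 50%, derived for each cell line.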
The subject of a further test is HCT-15. Briefly: Growth inhibition of human HCT15 cells. In a few lines: as §2
Another test has as its system SW-620. Briefly: Growth inhibition of human SW620 cells. In a few lines:
as §3

The next test concerns IGROV-1. As to the kind of experiment: Growth inhibition of human IGROV1 cells. In a few lines:
as §2

For the next test, the system named is DU-145. Briefly: Growth inhibition of human DU145 cells. In a few lines:
as §2

The test system of another test is HOP-62. Briefly: Growth inhibition of human HOP62 cells. In a few lines:
as §2

The subject of the next test is BT-549. As to the kind of experiment: Growth inhibition of human BT549 cells. In short, it runs like this:
as §2

The next test relates to SK-OV-3. Briefly: Growth inhibition of human SKOV3 cells. In short, it runs like this:
as §1

The subject of another test is CAKI-1. Briefly: Growth inhibition of human Caki1 cells. In short, it runs like this:
as §2

The next test concerns HCT-116. As to the kind of experiment: Growth inhibition of human HCT116 cells. In short, it runs like this: as §2
A further test has as its system SNB-19. Briefly: Growth inhibition of human SNB19 cells. In a few lines: as §3
In a further test the test system is A549. Briefly: Growth inhibition of human A549 cells. In short, it runs like this:
as §2

Another test has as its system PC-3. As to the kind of experiment: Growth inhibition of human PC3 cells. In short, it runs like this: as §1
The next test relates to KM12. As to the kind of experiment: Growth inhibition of human KM12 cells. In short, it runs like this: as §2
In another test the test system is NCI-H226. As to the kind of experiment: Growth inhibition of human NCI-H226 cells. In short, it runs like this:
as §1

The next test concerns NCI-H322M. As to the kind of experiment: Growth inhibition of human NCI-H322M cells. In a few lines: as §1
The test system of a further test is U-251. Briefly: Growth inhibition of human U251 cells. In short, it runs like this: as §3
The test system of a further test is COLO 205. Briefly: Growth inhibition of human COLO205 cells. In a few lines:
as §2

The subject of a further test is 786-0. Briefly: Growth inhibition of human 786-0 cells. In a few lines:
as §2

The test system of a further test is MDA-MB-231. As to the kind of experiment: Growth inhibition of human MDA-MB-231 cells. In short, it runs like this: as §1
The test system of the next test is UO-31. Briefly: Growth inhibition of human UO31 cells. In a few lines:
as §3

A further test has as its system HOP-92. Briefly: Growth inhibition of human HOP92 cells. In short, it runs like this:
as §2

For the next test, the system named is NCI-H23. Briefly: Growth inhibition of human NCI-H23 cells. In a few lines: as §1
A further test deals with HCC 2998. Briefly: Growth inhibition of human HCC2998 cells. In a few lines: as §2
The subject of the next test is Malme-3M. Briefly: Growth inhibition of human MALME-3M cells assessed as cell growth at 10 uM relative to untreated control. The following applies: read-out: Activity. In a few lines: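 NCI DTP 60-cell-line screen, first stage: a single 10 µM dose of compound given to the human tumour panel. Result reported as percent growth relative to control, on a mean growth graph.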

Regarding `N=C1c2nc3n(c2C(=O)c2nc4n(c21)CCCC4)CCCC3`, the GI50 in the test with SK-MEL-2 is 38 µM; in the test with HT-29, 2.75 µM; in the test on NCI-H522, 4.57 µM; with MOLT-4 it was 38.9 µM; with NCI-H460 it was 1.62 µM; in the test on OVCAR-8, 31.6 µM. Also, the GI50 with LOX IMVI is 0.562 µM; in the test on SN12C, 1.7 µM; in the test with HCT-15, 2.63 µM; in the test with SW-620 it was 3.72 µM; in the test on IGROV-1, 42.7 µM; with DU-145 it was 1.41 µM. Also, the concentration for 50% growth inhibition (GI50) is 2.45 µM in the test with HOP-62; 2.04 µM in the test with BT-549; 33.1 µM with SK-OV-3; 15.5 µM in the test with CAKI-1; 19.5 µM in the test on HCT-116; 2.57 µM with SNB-19. Also, the GI50 in the test with A549 was 2.04 µM; in the test with PC-3 it was 100 µM; with KM12 it was 13.2 µM; with NCI-H226, 1.74 µM; in the test on NCI-H322M it was 1.7 µM; in the test with U-251, 10 µM. The GI50 with COLO 205 is 1.86 µM; in the test with 786-0, 44.7 µM; in the test on MDA-MB-231, 39.8 µM; in the test with UO-31, 2.34 µM; with HOP-92, 43.7 µM; in the test on NCI-H23, 1.38 µM. In the test with HCC 2998, this molecule showed a GI50 of 4.79 µM.

`O=C1c2nc3n(c2C(=O)c2nc4n(c21)CCCC4)CCCC3`: the growth at 10 µM with Malme-3M was found to be 79.6%.
